In ChEMBL document CHEMBL1123641, “Antiulcer agents. 2. Gastric antisecretory, cytoprotective, and metabolic properties of substituted imidazo[1,2-a]pyridines and analogues” (J Med Chem, 1987):
Calls of active or inactive are those of the source. The rule behind the calls is not given here.

Experiments:
Canis familiaris [1] = assay: Antisecretory activity in histamine stimulated dogs at 2 mg/kg dose administered intravenously; type: functional; conditions: Canis lupus familiaris, route intravenous
How it was run: (§1)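 Adult mongrel dogs with surgically prepared Heidenhain pouches, acid secretion stimulated with histamine. Compound given intravenously (0.1-5 mg/kg range). Acid output reduction is expressed relative to the nondrug-treated control value in the same animal, each dog serving as its own control. Unless noted otherwise, one dog per compound. ED50 is the iv dose reducing acid output to 50% of control.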

Canis familiaris [2] = assay: Antisecretory activity in histamine stimulated dogs at 5 mg/kg dose administered orally measured as 50% effective concentration; type: functional; conditions: Canis lupus familiaris, route oral
How it was run: (§2)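 Heidenhain pouch mongrel dogs, histamine-stimulated acid secretion. Compound given orally at 2–8 mg/kg. Reduction in acid output is relative to the same animal's own nondrug control, since histamine response depends on pouch size. Usually a single dog per compound. Oral ED50 is the dose reducing acid output to 50% of control.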

Rattus norvegicus [3] = assay: Antisecretory activity in pylorus ligated rats at a 40 mg/kg dose administered intraperitoneally; type: functional; conditions: ip, route intraperitoneal
How it was run: (§3)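 Pylorus-ligated rats, six per compound and eight controls. Compound given intraperitoneally at 40 mg/kg at the time of ligation. Reduction in acid output measured over 4 h.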

Rattus norvegicus [4] = species: Rattus norvegicus; assay: Cytoprotective activity in rats against the ethyl alcohol stimulated ulcers measured as effective dose; type: functional
How it was run: (§4)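 Rats were dosed orally at 1–30 mg/kg, 30 min before an oral challenge of absolute ethanol. Ethanol-induced gastric lesions were scored 1 h later, and an effective dose was estimated.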

Canis familiaris [5] = assay: Antisecretory activity in histamine stimulated dogs at 2 mg/kg dose administered orally; type: functional; conditions: Canis lupus familiaris, route oral; how it was run: as §2
Canis familiaris [6] = assay: percentage inhibition of acid secretion in histamine stimulated dogs at a dose of 0.4 mg/kg; type: functional; conditions: Canis lupus familiaris
Canis familiaris [7] = assay: Antisecretory activity in histamine stimulated dogs at 8 mg/kg dose administered orally; type: functional; conditions: Canis lupus familiaris, route oral; how it was run: as §2
Canis familiaris [8] = assay: Antisecretory activity in histamine stimulated dogs at 1 mg/kg dose administered intravenously; type: functional; conditions: Canis lupus familiaris, route intravenous; how it was run: as §1
Canis familiaris [9] = assay: percentage inhibition of acid secretion in histamine stimulated dogs at a dose of 0.2 mg/kg; type: functional; conditions: Canis lupus familiaris
Canis familiaris [10] = assay: Antisecretory activity in histamine stimulated dogs at 4 mg/kg dose administered orally; type: functional; conditions: Canis lupus familiaris, route oral; how it was run: as §2
Canis familiaris [11] = assay: Antisecretory activity in histamine stimulated dogs at 5 mg/kg dose administered intravenously; type: functional; conditions: Canis lupus familiaris; route intravenous; how it was run: as §1
Canis familiaris [12] = assay: Antisecretory activity in histamine stimulated dogs following 5 mg/kg i.v. administration.; type: functional; conditions: Canis lupus familiaris, route intravenous; how it was run: as §1
Canis familiaris [13] = assay: Antisecretory activity in histamine stimulated dogs at 0.1 mg/kg dose administered intravenously; type: functional; conditions: Canis lupus familiaris, route intravenous; how it was run: as §1
Rattus norvegicus [14] = assay: Antisecretory activity in pylorus ligated rats at 40 mg/kg dose administered intraperitoneal; type: functional; conditions: ip; how it was run: as §3
Canis familiaris [15] = species: Canis familiaris; conditions: Canis lupus familiaris
Rattus norvegicus [16] = species: Rattus norvegicus; assay: animal or person; conditions: Canis lupus familiaris, in Rattus norvegicus, ip, 4 h
Canis familiaris [17] = assay: The intravenous dose of cimetidine required to reduce acid output to 50% of control value in histamine stimulated dogs; conditions: Canis lupus familiaris
Canis familiaris [18] = assay: The oral dose of cimetidine required to reduce acid output to 50% of control value in histamine stimulated dogs; conditions: Canis lupus familiaris
Canis familiaris [19] = assay: Antisecretory activity in histamine stimulated dogs at 5 mg/kg dose administered orally; type: functional; conditions: Canis lupus familiaris; route oral; how it was run: as §2
Canis familiaris [20] = assay: percentage inhibition of acid secretion in histamine stimulated dogs at a dose of 0.05 mg/kg; type: functional; conditions: Canis lupus familiaris
Rattus norvegicus [21] = species: Rattus norvegicus; assay: Cytoprotective activity in rats against the ethyl alcohol stimulated ulcers measured as effective dose; In active; type: functional, organism-based; how it was run: as §4
Rattus norvegicus [22] = assay: Antisecretory activity in pylorus ligated rats at 40 mg/kg dose administered intraperitoneally; conditions: ip

Structure (SMILES)	inhibition in vivo at 2 mg/kg (Canis familiaris [1]) [%]	inhibition in vivo at 40 mg/kg (Rattus norvegicus [3]) [%]	ED50 (Rattus norvegicus [4]) [mg/kg]	inhibition in vivo at 2 mg/kg (Canis familiaris [5]) [%]	inhibition in vivo at 8 mg/kg (Canis familiaris [7]) [%]	inhibition in vivo at 1 mg/kg (Canis familiaris [8]) [%]	inhibition in vivo at 4 mg/kg (Canis familiaris [10]) [%]	other results
Cc1ccn2c(CC#N)c(C)nc2c1OCc1ccccc1	90	99	13	8	59	74	20	ED50 (Canis familiaris [2]): 7.8 mg/kg; inhibition in vivo at 0.4 mg/kg (Canis familiaris [6]): 39%; inhibition in vivo at 0.2 mg/kg (Canis familiaris [9]): 1%; ED50 (Canis familiaris [11]): 0.53 mg/kg
Cc1nc2c(OCc3ccccc3)cccn2c1CC#N	95	98	3	20	77	83	42	inhibition in vivo at 5 mg/kg (Canis familiaris [12]): 99%; ED50 at 5 mg/kg (Canis familiaris [2]; dose 5 mg/kg): 4.4 mg/kg; inhibition in vivo at 0.1 mg/kg (Canis familiaris [13]): 49%; ED50 (Canis familiaris [11]): 0.09 mg/kg
Cc1nc2cccc(CCc3ccccc3)n2c1N			14					inhibition in vivo at 40 mg/kg (Rattus norvegicus [14]): 40%
CN/C(=N\CCSCc1nc[nH]c1C)NC#N [CIMETIDINE]								ED50 (Canis familiaris [15]): inactive; ED50 (Rattus norvegicus [16]): 26.1 mg/kg; ED50 (Canis familiaris [17]): 0.66 mg/kg; ED50 (Canis familiaris [18]): 1.25 mg/kg
Cc1nc2c(OCc3cccs3)cccn2c1N	77	70	5	30	86		80	inhibition in vivo at 0.1 mg/kg (Canis familiaris [13]): 12%
Cc1nc2c(OCc3ccccc3)cccn2c1N	97	99	6	50	96		74	ED50 (Canis familiaris [19]): 2 mg/kg; inhibition in vivo at 0.05 mg/kg (Canis familiaris [20]): 15%; inhibition in vivo at 0.2 mg/kg (Canis familiaris [9]): 41%; inhibition in vivo at 0.1 mg/kg (Canis familiaris [13]): 55%; ED50 (Canis familiaris [11]): 0.1 mg/kg
Cc1nc2c(OCc3ccc(Cl)cc3)cccn2c1N		66	2.2	32	92	74	81	
CCc1nc2c(OCc3ccccc3)cccn2c1N		83	5.2		59	72		
Nc1cnc2c(OCc3ccccc3)cccn12	81	32	9.1		43	49		
Cc1nc2c(CCc3ccccc3)cccn2c1N	71	47	9	19	52	46	41	
CC(=O)Oc1c(C)nc2c(CCc3ccccc3)cccn12	6	64						ED50 (Rattus norvegicus [21]): inactive
Cc1nc2c(OCc3ccccc3)nccn2c1N	65	79	5	63	70	56	69	ED50 (Canis familiaris [19]): 1.4 mg/kg; inhibition in vivo at 0.4 mg/kg (Canis familiaris [6]): 41%; inhibition in vivo at 0.2 mg/kg (Canis familiaris [9]): 15%; ED50 (Canis familiaris [11]): 0.8 mg/kg
Cc1nc2c(OCc3ccc(F)cc3)cccn2c1N	95	95	4.8	55	93		60	
COc1c(C)nc2c(CCc3ccccc3)cccn12	0		20					inhibition in vivo at 40 mg/kg (Rattus norvegicus [22]): 45%
